Neddylation inh: inhibitors of cullin neddylation, primary screen, biochemical, TR-FRET, uHTS, NAE and Ubc12; inhibition, % at 25 µM; 360,000 compounds, 0.58% hits; in the data active = inhibition above about 36%
PfM18AAP inh: PfM18AAP inhibitors, malaria aminopeptidase, primary screen, biochemical, QFRET, recombinant enzyme. M18 aspartyl aminopeptidase (Plasmodium falciparum 3D7). H-Glu-NHMec fluorogenic cleavage. inhibition, % at 7.35 µM. 290,000 compounds, 1.2% hits;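 active = inhibition above the campaign mean inhibition over all tested compounds plus 3 SD, cut at about 28% in these data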
PfGluPho inh: PfG6PD enzyme inhibitors, primary screen, biochemical, fluorescence intensity, uHTS; glucose-6-phosphate dehydrogenase-6-phosphogluconolactonase (Plasmodium falciparum 3D7); 350,000 compounds, 0.78% hits; PfGluPho enzyme, NADPH resazurin-diaphorase fluorescence; AID 504690, 2011; inhibition, % at 20 µM;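 active = inhibition reaching at least a set limit at 20 µM in the primary screen, cut at about 59% in these data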
HKDC1 inh: HKDC1 hexokinase inhibitors, primary screen, biochemical, fluorescence, uHTS. recombinant HKDC1, G6PDH/diaphorase resazurin coupled fluorescence. inhibition, % at 20 µM. 340,000 compounds, 0.16% hits;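 active = inhibition above about 35% when tested at 20 µM, limit read from the data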
Target sequence (Q2TB90 whole entry, looked up): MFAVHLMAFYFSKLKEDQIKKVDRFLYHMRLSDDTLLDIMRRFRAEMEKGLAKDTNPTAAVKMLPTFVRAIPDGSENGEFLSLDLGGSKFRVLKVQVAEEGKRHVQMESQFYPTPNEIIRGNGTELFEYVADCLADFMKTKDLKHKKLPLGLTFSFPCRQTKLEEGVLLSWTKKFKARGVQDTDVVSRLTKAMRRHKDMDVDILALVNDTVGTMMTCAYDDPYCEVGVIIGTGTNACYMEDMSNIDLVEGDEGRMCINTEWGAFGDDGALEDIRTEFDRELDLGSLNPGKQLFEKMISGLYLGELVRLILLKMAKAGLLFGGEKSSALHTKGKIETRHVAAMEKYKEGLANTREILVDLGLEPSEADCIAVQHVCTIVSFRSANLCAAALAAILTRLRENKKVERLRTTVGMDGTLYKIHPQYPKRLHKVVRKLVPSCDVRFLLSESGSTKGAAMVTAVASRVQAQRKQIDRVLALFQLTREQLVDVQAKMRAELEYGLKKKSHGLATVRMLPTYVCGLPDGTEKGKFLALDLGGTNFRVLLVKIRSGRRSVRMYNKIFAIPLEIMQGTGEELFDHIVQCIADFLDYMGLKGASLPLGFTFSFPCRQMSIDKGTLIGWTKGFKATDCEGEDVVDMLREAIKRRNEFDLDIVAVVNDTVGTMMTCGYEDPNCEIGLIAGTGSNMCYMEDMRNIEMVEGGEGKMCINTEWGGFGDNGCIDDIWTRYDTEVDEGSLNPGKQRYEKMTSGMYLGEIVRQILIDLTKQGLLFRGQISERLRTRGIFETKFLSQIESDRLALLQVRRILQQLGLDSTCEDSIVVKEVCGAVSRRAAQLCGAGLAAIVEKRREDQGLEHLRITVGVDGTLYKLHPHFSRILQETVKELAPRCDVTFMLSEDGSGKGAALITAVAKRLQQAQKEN
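Assay system: recombinant HKDC1 hexokinase; detection: coupled resazurin fluorescence, excitation 525 nm, emission 613 nm; benchmarks: DMSO-plus-enzyme-mix negative control, buffer-substituted positive control; compound dosing: single 20 µM dose; schedule: 90 min at room temperature in dark; also added: glucose plus 1 mM ATP as hexokinase substrates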
Of the large screens only hits and unclear results are named; the others gave an inactive call. Hits are enriched below; roughly 2.2% of the tested compounds scored in any of these assays.

CC(Nc1ccc(F)cc1)=[N+](C)CCNS(=O)(=O)c1ccc(Cl)cc1	none
O=C(NCCOc1ccc(F)cc1)C1CCC(=O)N(CCN2CCOCC2)C1 (stereo unspecified)	none
C(=NOCc1ccccc1)c1cccnc1	none (no result: PfM18AAP inh)
CC(=O)Nc1ccc(-n2cnnn2)cc1	none
Cc1ccc(C2=NC(=O)/C(=C/c3cc(O)c(O)c(Br)c3)S2)cc1	PfM18AAP inh 48.4
Cc1ccc(N2CCN(C(=S)c3ccc(-c4cccc([N+](=O)[O-])c4)o3)CC2)cc1	PfM18AAP inh 30.1
COc1ccc2[nH]c(=O)c(CNc3ccccc3OC)cc2c1	PfGluPho inh 69.2
CCCN(CC(=O)Nc1ccccc1C)C(=O)c1ccc(-c2ccc(C(C)=O)cc2)o1	Neddylation inh 61 (not shown: PfM18AAP inh)
C/C(=N\Nc1ccc(Cl)cc1)c1ccccn1	none
C[C@@H]1CN(c2c(F)c(N)c3c(=O)c(C(=O)O)cn(C4CC4)c3c2F)C[C@H](C)N1	none (no result: Neddylation inh, PfGluPho inh, HKDC1 inh)
CCN1CCN(c2nnc(-c3ccccc3)c3ccccc23)CC1	none
CCc1ccc(-c2ccc3nnc(SCC(=O)NCC4CCCO4)n3n2)cc1 (stereo unspecified)	Neddylation inh 59 (not shown: PfM18AAP inh)
CCOc1ccc(-c2cc(C(=O)N/N=C/c3cccnc3)c3ccccc3n2)cc1	Neddylation inh 53
O=[N+]([O-])c1ccc(C2CC(c3ccccc3)=Nc3ccccc3S2)cc1 (stereo unspecified)	PfM18AAP inh 31.8
CCCc1cc(C(=O)Nc2ccc(C(=O)c3ccc(C)cc3)cc2)n(C)n1	none
CCCN(CC(=O)Nc1ccccc1C)C(=O)Cc1c(C)nc2ccccc2c1C	none (no result: PfM18AAP inh)
S=c1[nH]nc(-c2ccco2)n1-c1ccc(Cl)cc1	PfM18AAP inh 30.1
CCCNC(=O)Cc1ncn[nH]1	none
COc1ccc(OC)c(NC(=O)c2c(NC(=O)CCC(=O)O)sc3c2CCCCC3)c1	PfM18AAP inh 37.3
Cc1ccc(O)c(CP(=O)(c2ccccc2)c2ccccc2)c1	none
Cc1ccc(/C=c2\sc3n(c2=O)CN(c2ccc(Br)cc2)CN=3)o1	PfM18AAP inh 28.8
CCc1ccccc1N(C(=O)c1ccco1)C(C(=O)NC1CCCC1)c1cccnc1 (stereo unspecified)	none
COc1ccc(/C=C/C(=O)Nc2cc(S(=O)(=O)N3CCOCC3)ccc2C)cc1OC	none (not shown: Neddylation inh)
Nc1ccccc1Sc1ccc(C(=O)c2ccccc2C(=O)O)cc1[N+](=O)[O-]	PfM18AAP inh 30.1
COc1ccc(OC)c(C=NNC(=O)c2ccc(NS(=O)(=O)c3cccs3)cc2)c1	Neddylation inh 55 (not shown: PfM18AAP inh)
CCN(CC)C(=O)Cn1cc(S(=O)(=O)CC(=O)Nc2ccccc2F)c2ccccc21	none
COC(OC)C1Nc2ccccc2C(=O)N1c1ccc(F)cc1 (stereo unspecified)	Neddylation inh 43 (not shown: PfM18AAP inh)
CCCCc1c(-c2ccc(OC)cc2)ncn1CCc1ccccc1OC	none (no result: PfM18AAP inh, PfGluPho inh, HKDC1 inh)
N#C/C(=C\c1ccco1)C(=O)Nn1cnnc1	PfM18AAP inh 31.6
COc1ccc(/C(C)=N/Nc2ccc(C(=O)O)cc2)cc1OC	PfM18AAP inh 28.6
Oc1ccc(CCNc2ncnc3ccc(Cl)cc23)cc1	none
CCOC(=O)C1C(=O)NC(SC)=C(C#N)C1c1ccccc1F (stereo unspecified)	none
Cc1cc(=O)n2[nH]cc(C(=O)O)c2n1	PfM18AAP inh 29.1 (not shown: Neddylation inh)
CCOC(=O)c1cn2nc(Oc3cccc(C(F)(F)F)c3)ccc2n1	Neddylation inh 55
CCCCNC(=O)C(NC(=O)Cc1cc(C(F)(F)F)cc(C(F)(F)F)c1)C(=O)c1ccccc1 (stereo unspecified)	none (no result: PfM18AAP inh, PfGluPho inh, HKDC1 inh)
Cn1cc(CNC(=O)c2cc(COc3ccc4c(c3)CCCC4)on2)cn1	PfM18AAP inh 29.5
COc1ccc(OC)c(-c2cc(C(=O)N/N=C/c3ccc(F)cc3)c3ccccc3n2)c1	Neddylation inh 39 (not shown: PfM18AAP inh)
CCN(CC)c1ccc(NC(=O)c2ccc3c(c2)OCO3)cc1	none
O=C(O)CCC(=O)Nc1sc2c(c1C(=O)Nc1cccc3ccccc13)CCCCC2	PfM18AAP inh 30.0
NC(=O)C1CCN(C(=O)c2ccc3nc(-c4ccccc4)c(-c4ccccc4)nc3c2)CC1	Neddylation inh 56
O=C(Cc1ccc(Cl)cc1)Nc1ccc2c(c1)C(=O)NC2=O	Neddylation inh 51
C/C(CC(=O)NCc1ccco1)=N\NC(=O)CC#N	PfM18AAP inh 30.3
Cc1ccc(C2C(C#N)=C(N)SC(N)=C2C#N)cc1	PfM18AAP inh 42.4
CC1CCCCC1NC(=O)CSc1nnc(CC(=O)Nc2ccccc2F)n1C (stereo unspecified)	none
Cc1cccc(CCN2C(N(C)C)=NC[C@@H]2C)c1	none (no result: PfM18AAP inh)
Cc1cccc(C2Nc3ccccc3C(=O)N2NC(=O)c2ccc([N+](=O)[O-])cc2)n1 (stereo unspecified)	PfM18AAP inh 39.5
COc1ccc(-c2ccc3nnc(SCC(=O)NCC4CCCO4)n3n2)cc1 (stereo unspecified)	Neddylation inh 59 (not shown: PfM18AAP inh)

Screening data deposited in PubChem BioAssay by several laboratories.
